Key:
[1] = folding enthalpy; higher = less favourable; fluorescence melt of hairpins on a sequencing array, two-state fit; settings: sodium 0.088 M
Summary of the method: (§1)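 Library hairpins on a sequenced MiSeq flow cell carried annealed Cy3 and quencher oligos, and their Cy3 fluorescence was imaged in 50 mM Na-HEPES pH 8.0 with 25 mM NaCl, in 2.5 °C steps up to 60 °C. Signals were normalised to Cy3 before quenching and to control constructs. Melting temperature and folding enthalpy were obtained from bootstrapped two-state fits, combined by inverse-variance weighting across four replicates, and the fitted temperatures were then raised by 9.35 °C to match UV melts.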

[2] = melting temperature; fluorescence melt of hairpins on a sequencing array, two-state fit, raised by 9.35 °C to match UV melts; settings: sodium 0.088 M
Summary of the method: as §1

Sequence: GCGGGGTCCCGC ((((....))))
- folding enthalpy [1]: -29.3 kcal/mol
- Tm [2]: 65.1 °C

Sequence: GCGGGTACCCGC ((((....))))
- folding enthalpy [1]: -34.1 kcal/mol
- Tm [2]: 67.7 °C

Sequence: GCGGGTACGAAAGTACGC (((..(((....))))))
- folding enthalpy [1]: -13.8 kcal/mol
- Tm [2]: 51.5 °C

Sequence: GCGGGTAGCCGC ((((....))))
- folding enthalpy [1]: -24.2 kcal/mol
- Tm [2]: 64 °C

Sequence: GCGGGTCCCCGC ((((....))))
- folding enthalpy [1]: -23.5 kcal/mol
- Tm [2]: 66.8 °C

Sequence: GCGGGTCTCCGC ((((....))))
- folding enthalpy [1]: -22.9 kcal/mol
- Tm [2]: 67.7 °C

Sequence: GCGGGTTCCCGC ((((....))))
- folding enthalpy [1]: -23.3 kcal/mol
- Tm [2]: 67.3 °C

Sequence: GCGGGTTGCCGC ((((....))))
- folding enthalpy [1]: -19.8 kcal/mol
- Tm [2]: 57.2 °C

Sequence: GCGGTAAACCGC ((((....))))
- folding enthalpy [1]: -26.2 kcal/mol
- Tm [2]: 56 °C

Sequence: GCGGTAACGAAAGTTCGC (((..(((....))))))
- folding enthalpy [1]: -26.7 kcal/mol
- Tm [2]: 47.4 °C

Sequence: GCGGTAGACCGC ((((....))))
- folding enthalpy [1]: -25.7 kcal/mol
- Tm [2]: 60.8 °C

Sequence: GCGGTAGGAAACTACCAC (.(((((....))))).)
- folding enthalpy [1]: -15.6 kcal/mol
- Tm [2]: 44.1 °C

Sequence: GCGGTATCCCGC ((((....))))
- folding enthalpy [1]: -30.5 kcal/mol
- Tm [2]: 53.5 °C

Sequence: GCGGTCCCCGC ((((...))))
- folding enthalpy [1]: -18 kcal/mol
- Tm [2]: 67.5 °C

Sequence: GCGGTCCGCCGC ((((....))))
- folding enthalpy [1]: -19.7 kcal/mol
- Tm [2]: 63.6 °C

Sequence: GCGGTCGAAAGACACCGC ((((((....)))..)))
- folding enthalpy [1]: -24.4 kcal/mol
- Tm [2]: 53.3 °C

Sequence: GCGGTCGAAAGACAGCGC ((((((....)))..)))
- folding enthalpy [1]: -27.7 kcal/mol
- Tm [2]: 69.2 °C

Sequence: GCGGTCGAAAGACTACGC ((((((....)))..)))
- folding enthalpy [1]: -25.1 kcal/mol
- Tm [2]: 54.3 °C

Sequence: GCGGTCGCCCGC ((((....))))
- folding enthalpy [1]: -18.6 kcal/mol
- Tm [2]: 56.7 °C

Sequence: GCGGTCGGAAACGATCGC (((.(((....))).)))
- folding enthalpy [1]: -34.8 kcal/mol
- Tm [2]: 67.3 °C

Sequence: GCGGTCTTCCGC ((((....))))
- folding enthalpy [1]: -23.6 kcal/mol
- Tm [2]: 59.1 °C

Sequence: GCGGTGCCCCGC ((((....))))
- folding enthalpy [1]: -18.8 kcal/mol
- Tm [2]: 54.3 °C

Sequence: GCGGTGCGAAAGCAGTGC ((..(((....)))..))
- folding enthalpy [1]: -23.5 kcal/mol
- Tm [2]: 63.6 °C

Sequence: GCGGTGCGAAAGCATAGC ((..(((....)))..))
- folding enthalpy [1]: -25.4 kcal/mol
- Tm [2]: 63.4 °C

Sequence: GCGGTGCGAAAGCCCGGC ((.(.((....)).).))
- folding enthalpy [1]: -12.4 kcal/mol
- Tm [2]: 61.7 °C

Sequence: GCGGTGCGAAAGCGCAGC ((.(.((....)).).))
- folding enthalpy [1]: -23.4 kcal/mol
- Tm [2]: 64.1 °C

Sequence: GCGGTGGGAAACTGCCGC ((((..(....)..))))
- folding enthalpy [1]: -41.6 kcal/mol
- Tm [2]: 56.6 °C

Sequence: GCGGTGTCCGC ((((...))))
- folding enthalpy [1]: -23 kcal/mol
- Tm [2]: 58.2 °C

Sequence: GCGGTTACCGC ((((...))))
- folding enthalpy [1]: -28.8 kcal/mol
- Tm [2]: 59.2 °C

Sequence: GCGGTTATCCGC ((((....))))
- folding enthalpy [1]: -30 kcal/mol
- Tm [2]: 59 °C

Sequence: GCGGTTCGAAAGAAACGC (((.(((....))).)))
- folding enthalpy [1]: -33.7 kcal/mol
- Tm [2]: 69.1 °C

Sequence: GCGGTTCGAAAGAACGC (((.(((....))))))
- folding enthalpy [1]: -26.8 kcal/mol
- Tm [2]: 61.2 °C

Sequence: GCGGTTGACCGC ((((....))))
- folding enthalpy [1]: -24.7 kcal/mol
- Tm [2]: 63.9 °C

Sequence: GCGGTTGCCGC ((((...))))
- folding enthalpy [1]: -21.2 kcal/mol
- Tm [2]: 56.6 °C

Sequence: GCGTAAAAACGC ((((....))))
- folding enthalpy [1]: -19.9 kcal/mol
- Tm [2]: 46.4 °C

Sequence: GCGTAACGAAAGTTTCGC (((.(((....))).)))
- folding enthalpy [1]: -41.3 kcal/mol
- Tm [2]: 57 °C

Sequence: GCGTAAGGAAACTTACAC (.(((((....))))).)
- folding enthalpy [1]: -18.4 kcal/mol
- Tm [2]: 33.4 °C

Sequence: GCGTAAGGAAACTTACGC (((((((....)))))))
- folding enthalpy [1]: -44.5 kcal/mol
- Tm [2]: 63.4 °C

Sequence: GCGTAAGGACGC ((((....))))
- folding enthalpy [1]: -19.7 kcal/mol
- Tm [2]: 49.3 °C

Sequence: GCGTAAGTACGC ((((....))))
- folding enthalpy [1]: -23.9 kcal/mol
- Tm [2]: 52.9 °C

Sequence: GCGTACATACGC ((((....))))
- folding enthalpy [1]: -24 kcal/mol
- Tm [2]: 52.1 °C

Sequence: GCGTACCAACGC ((((....))))
- folding enthalpy [1]: -21 kcal/mol
- Tm [2]: 53.6 °C

Sequence: GCGTACGACGC ((((...))))
- folding enthalpy [1]: -23.8 kcal/mol
- Tm [2]: 53.3 °C

Sequence: GCGTACTAACGC ((((....))))
- folding enthalpy [1]: -27.2 kcal/mol
- Tm [2]: 53 °C

Sequence: GCGTAGAACGC ((((...))))
- folding enthalpy [1]: -23.7 kcal/mol
- Tm [2]: 54.6 °C

Sequence: GCGTAGACGAAAGTCCGC (((..(((....))))))
- folding enthalpy [1]: -34.9 kcal/mol
- Tm [2]: 53.7 °C

Sequence: GCGTAGCACGC ((((...))))
- folding enthalpy [1]: -11 kcal/mol
- Tm [2]: 68.2 °C

Sequence: GCGTAGCGAAAGCAAAGC ((.(.((....)).).))
- folding enthalpy [1]: -14.2 kcal/mol
- Tm [2]: 54.5 °C

Sequence: GCGTAGCGAAAGCAACGC ((((.((....)).))))
- folding enthalpy [1]: -21.1 kcal/mol
- Tm [2]: 66.7 °C
